According to ChEMBL document CHEMBL1128279, “Potent inhibitors of human inosine monophosphate dehydrogenase type II. Fluorine-substituted analogues of thiazole-4-carboxamide adenine dinucleotide” (J Med Chem, 1995):

How the values were obtained:
[1] = biological target: Inosine-5'-monophosphate dehydrogenase 2 (Homo sapiens) (UniProt P12268); test: Inhibitory binding constant was determined against human Inosine-5'-monophosphate dehydrogenase 2 (IMPDH type II) from intercept of Michaelis-Menten plot
Chain of Inosine-5'-monophosphate dehydrogenase 2 (Homo sapiens) (P12268 2-514 limits assumed): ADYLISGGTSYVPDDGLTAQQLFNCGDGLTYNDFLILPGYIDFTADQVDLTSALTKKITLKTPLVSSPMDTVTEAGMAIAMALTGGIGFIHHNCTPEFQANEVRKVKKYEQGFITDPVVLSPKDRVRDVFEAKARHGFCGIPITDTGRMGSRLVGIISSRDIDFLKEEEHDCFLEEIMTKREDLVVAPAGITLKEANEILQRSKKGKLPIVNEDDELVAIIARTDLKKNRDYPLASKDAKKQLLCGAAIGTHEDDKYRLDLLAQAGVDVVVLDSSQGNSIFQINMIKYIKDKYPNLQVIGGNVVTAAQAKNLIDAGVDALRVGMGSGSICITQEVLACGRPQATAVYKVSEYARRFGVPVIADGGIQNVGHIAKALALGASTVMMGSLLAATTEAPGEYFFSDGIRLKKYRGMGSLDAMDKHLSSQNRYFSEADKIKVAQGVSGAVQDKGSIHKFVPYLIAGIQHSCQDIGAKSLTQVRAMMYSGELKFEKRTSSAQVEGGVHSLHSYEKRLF
Outline: (§1)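 Human IMPDH type II, stored at -70 °C in 20 mM Tris-HCl pH 8, 20 mM KCl, 1 mM EDTA, 1 mM DTT, thawed and filtered before use. Assay at 37 °C, started by adding enzyme, with saturating IMP. NADH formation read at 340 nm for 2–10 min. NAD at 20, 40, 80 and 160 µM, with two or three inhibitor levels. Kii (intercept) and Kis (slope) obtained by direct least-squares fit to the noncompetitive equation.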

[2] = biological target: Inosine-5'-monophosphate dehydrogenase 2 (Homo sapiens) (UniProt P12268); test: Inhibitory binding constant was determined against human Inosine-5'-monophosphate dehydrogenase 2 (IMPDH type II) from slope of Michaelis-Menten plot; outline: as §1

Kii [1]	Kis [2]	Compound
0.5 µM	6 µM	NC(=O)c1csc([C@@H]2O[C@H](COP(=O)(O)OP(=O)(O)OC[C@@H]3O[C@H](n4cnc5c(N)ncnc54)[C@@H](F)[C@H]3O)[C@@H](O)[C@H]2O)n1
0.11 µM	–	NC(=O)c1csc([C@@H]2O[C@H](COP(=O)(O)CP(=O)(O)OC[C@@H]3O[C@H](n4cnc5c(N)ncnc54)[C@@H](O)[C@H]3O)[C@@H](O)[C@H]2O)n1

More lines, now with the values behind:

Compound	Kii [1]	Kis [2]
NC(=O)c1csc([C@@H]2O[C@H](COP(=O)(O)OP(=O)(O)OC[C@@H]3O[C@H](n4cnc5c(N)ncnc54)[C@@H](O)[C@H]3F)[C@@H](O)[C@H]2O)n1	0.7 µM	1.5 µM
NC(=O)c1csc([C@@H]2O[C@H](COP(=O)(O)OP(=O)(O)OC[C@@H]3O[C@H](n4cnc5c(N)ncnc54)[C@H](F)[C@H]3O)[C@@H](O)[C@H]2O)n1	2.9 µM	13 µM
NC(=O)c1csc([C@@H]2O[C@H](COP(=O)(O)C(F)(F)P(=O)(O)OC[C@@H]3O[C@H](n4cnc5c(N)ncnc54)[C@@H](O)[C@H]3O)[C@@H](O)[C@H]2O)n1	0.17 µM	0.3 µM
NC(=O)c1csc([C@H]2O[C@@H](COP(=O)(O)OP(=O)(O)OC[C@H]3O[C@@H](n4cnc5c(N)ncnc54)[C@H](O)[C@@H]3O)[C@H](O)[C@@H]2O)n1	0.19 µM	0.3 µM
